Data as given in ChEMBL document CHEMBL1123390, “3-Hydroxy-3-methylglutaryl-coenzyme A reductase inhibitors. 3. 7-(3,5-Disubstituted [1,1'-biphenyl]-2-yl)-3,5-dihydroxy-6-heptenoic acids and their lactone derivatives” (J Med Chem, 1986).
pIC50: −log10 of the molar value.

What was measured:
[1] = target: T1, 3-hydroxy-3-methylglutaryl-coenzyme A reductase (Rattus norvegicus) (UniProt P51639); experiment: Inhibitory potency against purified rat liver HMG-CoA reductase relative to compactin
T1 sequence (whole entry): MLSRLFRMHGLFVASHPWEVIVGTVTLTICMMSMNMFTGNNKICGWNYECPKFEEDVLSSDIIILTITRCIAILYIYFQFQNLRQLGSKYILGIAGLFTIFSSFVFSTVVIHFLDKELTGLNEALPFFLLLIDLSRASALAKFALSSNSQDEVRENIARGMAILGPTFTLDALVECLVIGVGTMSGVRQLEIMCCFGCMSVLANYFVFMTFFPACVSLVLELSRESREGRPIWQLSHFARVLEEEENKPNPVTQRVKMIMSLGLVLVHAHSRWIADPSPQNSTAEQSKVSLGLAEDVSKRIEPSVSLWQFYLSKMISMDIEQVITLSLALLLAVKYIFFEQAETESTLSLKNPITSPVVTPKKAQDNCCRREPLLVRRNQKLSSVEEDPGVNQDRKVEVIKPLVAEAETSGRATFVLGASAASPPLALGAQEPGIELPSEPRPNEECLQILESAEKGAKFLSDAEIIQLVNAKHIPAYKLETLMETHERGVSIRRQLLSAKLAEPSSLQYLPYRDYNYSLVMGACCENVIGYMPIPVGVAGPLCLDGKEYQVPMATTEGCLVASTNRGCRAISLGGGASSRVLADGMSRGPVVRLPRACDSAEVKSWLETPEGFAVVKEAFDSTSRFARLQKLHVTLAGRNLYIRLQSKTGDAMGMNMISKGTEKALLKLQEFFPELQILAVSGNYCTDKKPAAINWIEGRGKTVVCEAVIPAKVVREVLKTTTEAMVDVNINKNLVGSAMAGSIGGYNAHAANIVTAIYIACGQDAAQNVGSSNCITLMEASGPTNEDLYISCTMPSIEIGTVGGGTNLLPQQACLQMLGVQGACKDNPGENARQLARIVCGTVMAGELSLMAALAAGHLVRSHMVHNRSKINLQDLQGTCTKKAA

[2] = target: T2, 3-hydroxy-3-methylglutaryl-coenzyme A reductase (Rattus norvegicus, UniProt P51639); experiment: Inhibition of solubilized partially purified rat liver HMG-CoA reductase
T2 sequence (P51639 whole entry): T1 sequence (whole entry)
Summary of the method: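 Enzyme inhibition was tested at four or five test-compound concentrations, and percentage inhibition was plotted against concentration. IC50 came from a straight line fitted to these points by least squares. The full protocol is given in part 1 of the series.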

SMILES | Relative potency [1] | pIC50 [2]
Cc1cc(-c2cc(Cl)cc(Cl)c2/C=C/[C@@H]2C[C@@H](O)CC(=O)O2)ccc1F | 100 | 7.54
O=C1C[C@H](O)C[C@@H](/C=C/c2c(Cl)cc(Cl)cc2CCc2ccccc2)O1 | 2.8 | 6.37
Cc1cc(C)c(/C=C/[C@@H]2C[C@@H](O)CC(=O)O2)c(-c2ccc(F)c(C)c2)c1 (stereo in doubt; 110(-)) [listing 1 of 2 here] |  | 5.14
Cc1cc(C)cc(-c2cc(Cl)cc(Cl)c2/C=C/[C@@H]2C[C@@H](O)CC(=O)O2)c1 | 115 | 7.89
O=C1C[C@H](O)C[C@@H](/C=C/c2c(Cl)cc(Cl)cc2-c2ccc(F)cc2)O1 (stereo in doubt; 100(+)h) [listing 1 of 2 here] |  | 8.30
O=C1C[C@H](O)C[C@@H](/C=C/c2c(Cl)cc(Cl)cc2-c2ccc(F)cc2)O1 (stereo in doubt; 100) [listing 1 of 2 here] |  | 7.62
O=C1C[C@H](O)C[C@@H](/C=C/c2c(Cl)cc(Cl)cc2-c2ccc(Cl)cc2)O1 | 58 | 7.44
O=C1C[C@H](O)C[C@@H](/C=C/c2c(F)cc(F)cc2-c2ccc(F)cc2)O1 | 3.5 | 6.07
Cc1cc(C)c(/C=C/[C@@H]2C[C@@H](O)CC(=O)O2)c(-c2ccc(F)c(C)c2)c1 (stereo in doubt; 110) [listing 1 of 2 here] | 171 | 
Cc1cc(-c2cc(Cl)cc(C)c2/C=C/[C@@H]2C[C@@H](O)CC(=O)O2)ccc1F | 233 | 8.22
Cc1cc(F)ccc1-c1cc(Cl)cc(Cl)c1/C=C/[C@@H]1C[C@@H](O)CC(=O)O1 | 33 | 7.44
Cc1cc(C)c(/C=C/[C@@H]2C[C@@H](O)CC(=O)O2)c(-c2ccc(F)c(CO)c2)c1 | 26.5 | 7.31
O=C1C[C@H](O)C[C@@H](/C=C/c2ccccc2-c2ccccc2)O1 | 0.63 | 
Cc1cc(C)c(/C=C/[C@@H]2C[C@@H](O)CC(=O)O2)c(/C=C/c2ccc(Cl)cc2)c1 | 2.4 | 6.20
COc1cccc(-c2cc(Cl)cc(Cl)c2/C=C/[C@@H]2C[C@@H](O)CC(=O)O2)c1 | 26 | 7.30
O=C1C[C@H](O)CC(CCc2c(Cl)cc(Cl)cc2Cc2ccccc2)O1 (some centres undefined) | 4.3 | 6.28
Cc1cc(C)cc(-c2cc(C)cc(C)c2/C=C/[C@@H]2C[C@@H](O)CC(=O)O2)c1 | 80 | 7.82
Cc1cc(C)c(CCC2C[C@@H](O)CC(=O)O2)c(-c2ccc(F)c(C)c2)c1 (some centres undefined) | 45 | 7.66
O=C1C[C@H](O)C[C@@H](/C=C/c2c(Cl)cc(Cl)cc2-c2cccc(F)c2)O1 | 38.6 | 7.15
Cc1cccc(-c2cc(Cl)cc(Cl)c2/C=C/[C@@H]2C[C@@H](O)CC(=O)O2)c1 | 94 | 7.80
O=C1C[C@H](O)C[C@@H](/C=C/c2c(Cl)cc(Cl)cc2-c2ccc(Cl)c(Cl)c2)O1 | 116 | 7.60
O=C1C[C@H](O)C[C@@H](/C=C/c2c(Cl)cc(Cl)cc2-c2ccccc2)O1 | 26 | 7.10

SMILES | Relative potency [1] | pIC50 [2]
O=C1C[C@H](O)C[C@@H](/C=C/c2c(Cl)cc(Cl)cc2-c2ccc(F)cc2)O1 (stereo in doubt; 100(+)h) [listing 2 of 2 here] | 280 | 
O=C1C[C@H](O)C[C@@H](/C=C/c2c(Cl)cc(Cl)cc2-c2cc(Cl)cc(Cl)c2)O1 | 78 | 7.43
Cc1cc(Cl)c(/C=C/[C@@H]2C[C@@H](O)CC(=O)O2)c(-c2ccc(F)c(C)c2)c1 | 92 | 7.89
O=C1C[C@H](O)CC(CCc2c(Cl)cc(Cl)cc2-c2ccccc2)O1 (some centres undefined) | 18 | 7.00
O=C1C[C@H](O)CC(CCc2ccccc2-c2ccccc2)O1 (some centres undefined) | 0.44 | 4.36
Cc1cc(C)c(/C=C/[C@@H]2C[C@@H](O)CC(=O)O2)c(-c2ccc(Cl)c(Cl)c2)c1 | 175 | 8.10
CCc1cccc(-c2cc(Cl)cc(Cl)c2/C=C/[C@@H]2C[C@@H](O)CC(=O)O2)c1 | 30 | 7.36
O=C1C[C@H](O)C[C@@H](/C=C/c2ccc(Cl)cc2Cl)O1 | 0.06 | 
Cc1cc(C)c(/C=C/[C@@H]2C[C@@H](O)CC(=O)O2)c(-c2ccc(F)c(C)c2)c1 (stereo in doubt; 110 (+)) [listing 1 of 2 here] |  | 8.12
Cc1cc(C)c(/C=C/[C@@H]2C[C@@H](O)CC(=O)O2)c(-c2ccc(F)c(C)c2)c1 (stereo in doubt; 110 (+)) [listing 2 of 2 here] | 289 | 
O=C1C[C@H](O)C[C@@H](/C=C/c2c(Cl)cc(Cl)cc2-c2ccc(F)cc2)O1 (stereo in doubt; 100(i)i) [listing 1 of 2 here] | 5 | 
Cc1cc(C)c(/C=C/[C@@H]2C[C@@H](O)CC(=O)O2)c(-c2ccc(F)cc2)c1 | 96 | 7.89
Cc1ccc(C)c(-c2ccc(Cl)c(Cl)c2)c1/C=C/[C@@H]1C[C@@H](O)CC(=O)O1 | 123 | 7.89
Cc1cc(C)c(/C=C/[C@@H]2C[C@@H](O)CC(=O)O2)c(-c2cc(C)c(F)c(C)c2)c1 | 150 | 8.00
O=C1C[C@H](O)C[C@@H](/C=C/c2c(Cl)cc(Cl)cc2-c2ccc(F)cc2)O1 (stereo in doubt; 100(i)i) [listing 2 of 2 here] |  | 6.59
O=C1C[C@H](O)C[C@@H](/C=C/c2c(Cl)cc(Cl)cc2-c2ccc(F)cc2)O1 (stereo in doubt; 100) [listing 2 of 2 here] | 100 | 
COc1ccc(-c2cc(Cl)cc(Cl)c2/C=C/[C@@H]2C[C@@H](O)CC(=O)O2)cc1 | 2.6 | 6.33
Cc1cc(C)c(/C=C/[C@@H]2C[C@@H](O)CC(=O)O2)c(-c2ccc(F)c(C)c2)c1 (stereo in doubt; 110) [listing 2 of 2 here] |  | 8.15
Cc1ccccc1-c1cc(Cl)cc(Cl)c1/C=C/[C@@H]1C[C@@H](O)CC(=O)O1 | 3.2 | 6.43
Cc1ccc(-c2cc(Cl)cc(Cl)c2/C=C/[C@@H]2C[C@@H](O)CC(=O)O2)cc1 | 11 | 6.72
Cc1cc(-c2cccc(Cl)c2/C=C/[C@@H]2C[C@@H](O)CC(=O)O2)ccc1F | 40 | 7.52
Cc1cc(C)c(/C=C/[C@@H]2C[C@@H](O)CC(=O)O2)c(-c2ccc(F)c(C)c2)c1 (stereo in doubt; 110(-)) [listing 2 of 2 here] | 0.18 | 
